SUMO1-SIM PPI = alters human SUMO1 binding to SIM partners | inhibition, % at 20 µM | SUMO1 binding to a labelled peptide, TR-FRET, 1 h | AID 602429 | P63165 | hit rate 0.33% among 360,000; in the data active = inhibition above about 37%
DNMT1 block = inhibitors of human DNMT1; DNMT1 molecular beacon, Hinp1I cleavage, fluorescence; inhibition (reported as % activation of signal), % at 10 µM; hit rate 0.83% among 360,000; in the data active = inhibition above about 50%
Target sequence (P26358 504-1616 limits assumed): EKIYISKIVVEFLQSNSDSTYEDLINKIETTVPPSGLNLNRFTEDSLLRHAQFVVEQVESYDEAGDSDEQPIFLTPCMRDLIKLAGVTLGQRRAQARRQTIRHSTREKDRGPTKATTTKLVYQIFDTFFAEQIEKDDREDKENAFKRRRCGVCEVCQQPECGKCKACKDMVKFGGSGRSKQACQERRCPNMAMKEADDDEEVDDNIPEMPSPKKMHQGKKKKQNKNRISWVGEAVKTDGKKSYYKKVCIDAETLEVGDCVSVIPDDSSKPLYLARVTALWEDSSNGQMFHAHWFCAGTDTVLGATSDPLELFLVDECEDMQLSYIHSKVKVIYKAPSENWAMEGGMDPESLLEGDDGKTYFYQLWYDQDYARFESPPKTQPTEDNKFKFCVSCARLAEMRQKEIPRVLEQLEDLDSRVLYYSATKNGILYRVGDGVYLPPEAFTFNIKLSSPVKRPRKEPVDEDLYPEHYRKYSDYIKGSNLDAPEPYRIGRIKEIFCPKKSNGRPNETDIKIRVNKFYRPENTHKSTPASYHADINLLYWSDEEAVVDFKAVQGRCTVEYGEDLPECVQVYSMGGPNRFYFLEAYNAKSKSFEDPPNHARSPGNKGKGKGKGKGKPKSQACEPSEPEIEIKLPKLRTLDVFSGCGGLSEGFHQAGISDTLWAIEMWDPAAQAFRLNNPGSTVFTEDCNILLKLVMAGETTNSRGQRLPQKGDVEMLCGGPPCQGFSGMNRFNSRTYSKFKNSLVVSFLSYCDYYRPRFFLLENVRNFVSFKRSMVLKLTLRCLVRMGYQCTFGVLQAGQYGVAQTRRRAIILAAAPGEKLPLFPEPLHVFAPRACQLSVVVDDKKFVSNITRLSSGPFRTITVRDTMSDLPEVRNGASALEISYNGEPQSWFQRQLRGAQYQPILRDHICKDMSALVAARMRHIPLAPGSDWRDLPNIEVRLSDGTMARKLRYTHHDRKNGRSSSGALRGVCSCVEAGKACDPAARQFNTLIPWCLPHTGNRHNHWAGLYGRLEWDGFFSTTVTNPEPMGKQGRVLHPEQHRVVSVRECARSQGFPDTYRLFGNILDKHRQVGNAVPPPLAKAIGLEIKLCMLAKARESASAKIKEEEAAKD
Scp-1 inhibitor = Scp-1 (human) phosphatase inhibition. inhibition, % at 20 µM. AID 493091. hit rate 0.88% among 340,000. Q9GZU7. Recombinant Scp1, phosphopeptide, malachite green phosphate absorbance;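 active = inhibition above about 50% at 20 µM, limit read from the data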
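Incubation: 45 min enzyme reaction at room temperature / System: truncated SCP-1 phosphatase (76-261aa) / Reagent: Phospho 17-mer peptide substrate / Buffer or medium: Acidic Tris acetate buffer with magnesium and detergent / Signal: absorbance at 630 nm / Doses: one concentration, 20 µM, with 1.0% DMSO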
STEP inh = STEP (human) phosphatase inhibition | P54829 | recombinant STEP, OMFP fluorogenic substrate, fluorescence | inhibition, % at 20 µM | hit rate 0.25% among 360,000 | AID 588621;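 active = inhibition at 20 µM, scaled per plate between control wells, above about 37%, limit read from the data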
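System: STEP phosphatase, cell-free reaction; Buffer or medium: Bis-Tris pH 6.0 buffer with DTT, detergent; Incubation: 20 min at room temperature, dark; Measured by: fluorescence, 480/540 nm.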
LMPTP inh = LMPTP (human) inhibition; P24666; recombinant LMPTP-A, OMFP fluorogenic substrate, fluorescence intensity; inhibition, % at 20 µM; hit rate 0.22% among 360,000;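 active = compounds that cut the enzyme signal by at least half of the control window in the single-dose screen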
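Test system: LMPTP-A phosphatase enzyme. Amount: LMPTP-A at 0.625 nM final in the reaction. Reagent: OMFP substrate, 400 µM final. Times: 50 min at room temperature. Signal: endpoint fluorescence intensity from OMFP dephosphorylation. Read-out basis: % inhibition. Benchmarks: no-enzyme and uninhibited controls.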
Scp-1 conf = Scp-1 (human) inhibition, single-dose confirmed. shares compounds with Scp-1 inhibitor. recombinant SCP-1 catalytic domain, phosphate release, malachite green absorbance. inhibition, % at 20 µM. hit rate 61% among 2,500. AID 540281
Scp-1 MG ctr = colorimetric interference in Scp-1 counter-screen. apparent inhibition (interference), % at 20 µM. 2,500 tested, under 10 active. shares compounds with Scp-1 inhibitor. Colorimetric interference counterscreen, malachite green absorbance 630 nm;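 note: compounds added after enzyme reaction finished so only phosphate colour detection is probed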
Scp-1 Tm shift = binds human Scp-1, shifting its melting temperature; shares compounds with Scp-1 inhibitor; Recombinant SCP1, Sypro Orange thermal shift Tm; thermal shift relative to vanadate control, % at 40 µM; hit rate 25% among 1,500; AID 540329;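 active = substances whose mean melting-temperature shift, as a percentage of the reference inhibitor's shift, reaches about 5.3%, limit read from the data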
DNMT1 inh conf = DNMT1 inhibition confirmation, single concentration | shares compounds with DNMT1 block | DNMT1 molecular beacon HinP1I cleavage, fluorescence | inhibition, % at 10 µM | hit rate 8% among 2,300 | AID 602385;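 active = average inhibition of at least 30% in the single-concentration confirmation test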
DNMT1 interf = beacon fluorescence artifact counter-screen | hit rate 1% among 2,300 | AID 602387 | shares compounds with DNMT1 block | activation (fluorescence interference), % at 10 µM | DNMT1 molecular beacon spectral interference counterscreen, fluorescence 485/520;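 active = activation of at least 30% at 10 µM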;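 note: DNMT1 catalytic domain with a HinP1I cleavage step and a FAM/dabcyl DNA beacon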
Hits are given with their value; n = inactive; x = not tested or not shown. Sampled rows, rich in hits. Any-hit rate of the full collection: about 1.7%.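 Rule for the calls, unless noted: active = inhibition of at least 30% at 20 µM; inactive = the rest.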

SMILES | SUMO1-SIM PPI | DNMT1 block | Scp-1 inhibitor | STEP inh | LMPTP inh | Scp-1 conf | Scp-1 MG ctr | Scp-1 Tm shift | DNMT1 inh conf | DNMT1 interf
Cc1cccc(C)c1NC(=O)COc1ccc2c(C)c(Cc3ccccc3)c(=O)oc2c1C | n | 57 | n | n | n | x | x | x | n | n
O=C(N=Nc1c(O)[nH]c2ccc([N+](=O)[O-])cc12)c1cc(-c2ccccc2Cl)nc2ccccc12 | n | 95.2 | 94.8 | 85.2 | 79.8 | 77.3 | n | 8.8 | n | n
COc1ccc(C(CC(=O)N2CCCCC2)c2c(OC)cc(OC)c3c(-c4ccccc4)cc(=O)oc23)cc1 (stereo unspecified) | n | 102.2 | 79.0 | n | n | 64.8 | n | n | n | n
Cc1ccc(CNC(=O)c2ccc(-n3cccc3)cc2)cc1 | n | 95 | 55 | n | n | 64 | n | n | n | n
Cc1ccc2nc(/C(C#N)=C/c3ccc(-c4cccc([N+](=O)[O-])c4)o3)[nH]c2c1 | n | 83 | 90 | 94 | n | 73 | n | 11 | n | n
CSc1cc(-c2ccco2)oc1C(=O)c1ccco1 | n | n | n | n | n | x | x | x | x | x
Cc1ccc(NC(=O)CCc2nnc3ccc(NCc4ccco4)nn23)nc1 | n | n | n | n | n | x | x | x | x | x
CC(C)Oc1ccc(C(=O)Nc2ccc(N3CCN(C(=O)c4ccco4)CC3)cc2)cc1 | n | n | n | n | n | x | x | x | x | x
O=C(Nc1nccs1)c1ccc(Cl)c([N+](=O)[O-])c1 | n | n | n | n | n | x | x | x | x | x
O=[N+]([O-])c1cccc(/C=N/n2c(-c3cccnc3)n[nH]c2=S)c1 | n | n | n | n | n | x | x | x | x | x
COc1ccc2cc3c(N)nn(C(=O)c4ccc(Cl)c([N+](=O)[O-])c4)c3nc2c1 | n | 83.2 | 93.7 | 89.1 | 65.1 | 73.6 | n | 8.2 | n | n
N=C1S/C(=C\c2ccccc2F)C(=O)N1c1ccc(F)cc1 | n | 60.1 | 87.5 | n | n | n | n | x | n | n
CC(=O)Nc1cc(-c2ccccc2N(C)C)cn2c(-c3ccccc3)cnc12 | n | n | x | n | n | x | x | x | x | x
CCOC(=O)C1=CCN(S(=O)(=O)c2ccccc2C)C1c1ccccc1 (stereo unspecified) | n | n | x | n | n | x | x | x | x | x
Cc1ccc(CNC(=O)CN(C)S(=O)(=O)c2ccc3c(c2)n(C)c(=O)c(=O)n3C)cc1 | n | n | n | n | n | n | n | x | x | x
Cc1ccc2nc(/C(C#N)=C\c3ccc(Oc4ccc(C(F)(F)F)cc4[N+](=O)[O-])cc3)[nH]c2c1 | n | 81 | 97 | n | n | 87 | n | 5.6 | n | n
O=C(CCS(=O)(=O)c1ccc(Br)cc1)NCc1cccs1 | n | 59 | 87 | n | n | 68 | n | n | n | n
O=C1NC(=S)NC1=Cc1ccco1 | n | 53 | 59 | n | n | 54 | n | n | n | n
Cc1ccc(SCC(=O)Nc2cc([N+](=O)[O-])ccc2O)cc1 | n | n | n | n | n | x | x | x | x | x
O=[N+]([O-])c1ccc(/C=N/Nc2nc3ccccc3o2)cc1 | n | 56 | 50 | n | n | 56 | n | n | n | n
CCOC(=O)CN1C(=O)S/C(=C\c2ccc(-c3ccc(C(=O)O)c(Cl)c3)o2)C1=O | n | 64.8 | 90.0 | 90.5 | n | 58.5 | n | 11.9 | n | n
Cc1cc(C(=O)NCc2ccc(C(=O)O)o2)c(C)o1 | n | 78 | 56 | n | n | 52 | n | n | n | n
Cc1occc1C(=O)NCc1cccc(CNC(=O)c2ccoc2C)c1 | n | 51 | 51 | n | n | 73 | n | n | n | n
CC(NC(=O)COc1cc(=O)n(C)c2ccccc12)c1ccc2c(c1)OCCO2 (stereo unspecified) | n | n | n | n | n | n | n | x | x | x
COc1ccc([N+](=O)[O-])cc1NC(=O)CCS(=O)(=O)c1ccc(Br)cc1 | n | 79 | 95 | n | n | 62 | n | n | n | n
SMILES | SUMO1-SIM PPI | DNMT1 block | Scp-1 inhibitor | STEP inh | LMPTP inh | Scp-1 conf | Scp-1 MG ctr | Scp-1 Tm shift | DNMT1 inh conf | DNMT1 interf
O=C(O)c1cc(-c2ccco2)nc2cc3ccccc3cc12 | 38 | 76 | 91 | n | n | 34 | n | n | n | n
CC(C)N1CCc2c(sc(NC(=S)NC(=O)c3ccccc3)c2C#N)C1 | n | n | n | n | n | x | x | x | x | x
O=C(CCS(=O)(=O)c1ccc(Br)cc1)NCc1ccco1 | n | 57 | 75 | n | n | 67 | n | n | n | n
Cc1nc2ccccc2c(=O)n1/N=C/c1ccccc1O | n | n | n | n | n | x | x | x | x | x
O=C(N/N=C/c1ccc2c(c1)OCO2)c1cc(-c2ccco2)nc2ccccc12 | n | 72 | 67 | n | n | 46 | n | n | n | n
Cc1nc2ccccn2c1C(=O)N/N=C/c1ccc([N+](=O)[O-])o1 | n | 64.1 | 67.0 | n | n | 52.8 | n | 11.7 | n | n
O=C(OCC12CC3CC(CC(C3)C1)C2)c1ccc(NCc2cc(O)ccc2O)cc1 | n | n | n | n | n | x | x | x | x | x
CS(=O)(=O)NN1C(=O)c2ccccc2NC1c1c[nH]c2ccccc12 (stereo unspecified) | n | n | n | n | n | x | x | x | x | x
CC(=O)Nc1cc(-c2ccccc2Cl)cn2c(-c3ccc(S(C)(=O)=O)cc3)cnc12 | n | n | x | n | n | x | x | x | x | x
O=C(O)C1C2C=CC(CC2)C1C(=O)O (stereo unspecified) | n | 77 | 102 | n | n | 72 | n | n | n | n
CCOC(=O)c1ccc(NC(=O)C2CCN(S(=O)(=O)CC)CC2)cc1 | n | n | n | n | n | x | x | x | x | x
COC(=O)[C@@]1(Cc2ccccc2)[C@H]2C(=O)N(C)C(=O)[C@H]2[C@H]2CN=C(SCc3ccc(Cl)cc3)N21 | n | n | n | n | n | x | x | x | x | x
CCC(NC(=O)Cn1cnc2c(=O)n(C)c(=O)n(C)c21)c1ccccc1 (stereo unspecified) | n | n | n | n | n | n | n | x | x | x
NS(=O)(=O)c1ccc(NC(=O)C2Cc3ccccc3CN2C(=O)c2ccco2)cc1 (stereo unspecified) | n | 59 | 61 | n | n | 66 | n | 7.9 | n | n
CCn1c(SCC(=O)OC)nc2sc3c(c2c1=O)CC(C)(C)OC3 | n | n | n | n | n | x | x | x | x | x

Screens from PubChem BioAssay.
